Source: ChEMBL document CHEMBL3784976 (J Med Chem, 2016)
≈ marks a conversion by molar mass, not a printed value. Calls of active or inactive are those of the source. The calls are words filed in the database; no cut-off is given here.

How the values were obtained:
[1] = molecular target: Transient receptor potential cation channel subfamily V member 4 (Homo sapiens) (UniProt Q9HBA0); experiment: Antagonist activity at human TRPV4 expressed in tetracycline-inducible T-REx expression system transfected CHO cells assessed as inhibition of 4alpha-PDD-induced Ca2+ influx up to 10 uM preincubated for 2.5 mins followed by 4alpha-PDD addition measured for 1 min by luminescence assay; type: cell-based
[2] = molecular target: Alpha-2A adrenergic receptor (Homo sapiens) (UniProt P08913); experiment: Displacement of [3H]RX-821002 from human recombinant adrenergic alpha2A expressed in CHO cells assessed as remaining radioligand binding at 10 uM after 60 mins by scintillation counting method relative to control; type: cell-based
[3] = Volume of distribution at steady state in rat at 0.5 mg/kg, iv as single dose; type: ADME, organism-based; conditions: in vivo, read-out: Vdss
Procedure, shortened: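 Single intravenous dose of 0.5 mg/kg given to rats, formulated in 100% DMSO.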

[4] = molecular target: C-C chemokine receptor type 2 (Homo sapiens) (UniProt P41597); experiment: Displacement of [125I]MCP-1 from human recombinant CCR2 expressed in HEK293 cells assessed as remaining radioligand binding at 10 uM after 60 mins by scintillation counting method relative to control; type: cell-based
[5] = Ratio of unbound plasma concentration in Harlan Sprague-Dawley rat model of AITC-induced flinching at 30 mg/kg, po to IC50 for rat TRPA1 expressed in tetracycline-inducible T-REx expression system transfected CHO cells by 45Ca2+ uptake assay; type: ADME, organism-based; conditions: in vivo
Procedure, shortened: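 Rats dosed orally at 1, 3, 10 or 30 mg/kg in 2% HPMC/1% Tween-80 vehicle. After 1 h, unbound plasma concentration measured (n = 8 per dose), intraplantar AITC (0.1%) given and flinching scored over the first minute. Unbound concentration divided by in vitro rat TRPA1 45Ca2+ IC50.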

[6] = molecular target: Sodium-dependent noradrenaline transporter (Homo sapiens) (UniProt P23975); experiment: Displacement of [3H]nisoxetine from human recombinant norepinephrine transporter expressed in CHO cells assessed as remaining radioligand binding at 10 uM after 120 mins by scintillation counting method relative to control; type: cell-based
[7] = molecular target: Histamine H2 receptor (Homo sapiens) (UniProt P25021); experiment: Displacement of [125I]APT from human recombinant histamine H2 receptor expressed in CHO cells assessed as remaining radioligand binding at 10 uM after 120 mins by scintillation counting method relative to control; type: cell-based
[8] = Clearance in rat at 0.5 mg/kg, iv as single dose; type: ADME, organism-based; conditions: in vivo
[9] = molecular target: 5-hydroxytryptamine receptor 4 (Homo sapiens) (UniProt Q13639); experiment: Displacement of [3H]GR-113808 from human recombinant 5HT4E receptor expressed in CHO cells assessed as remaining radioligand binding at 10 uM after 60 mins by scintillation counting method relative to control; type: cell-based
[10] = Solubility of compound in simulated intestinal fluid; type: ADME
Rattus norvegicus [11] = organism: Rattus norvegicus; experiment: Displacement of [3H]PK-11195 from benzodiazepine receptor in rat heart assessed as remaining radioligand binding at 10 uM after 15 mins by scintillation counting method relative to control
[12] = molecular target: Transient receptor potential cation channel subfamily A member 1 (Rattus norvegicus, UniProt Q6RI86); experiment: Antagonist activity at rat TRPA1 expressed in tetracycline-inducible T-REx expression system transfected CHO cells assessed as inhibition of methylglyoxal-induced 45Ca2+ uptake preincubated for 10 mins followed by methylglyoxal addition measured after 3 mins by TopCount microplate scintillator counting method; type: cell-based
Procedure, shortened: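 Compound given 10 min at RT in HBSS/1 mM HEPES/0.1 mg/mL BSA, final 2.0 nM–40 μM (1:3 steps); then methylglyoxal (final 2.74 mM) plus 45Ca2+ (final 10 μCi/mL) in Ham's F-12/15 mM HEPES/0.1% BSA, 3 min at RT. Cells washed three times, then scintillation counted. MG uptake = 100%, no-agonist buffer = 0%. Four-parameter fit gives IC50.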

Homo sapiens = organism: Homo sapiens; experiment: Binding affinity to human delta 2-type opioid receptor assessed as remaining radioligand binding at 10 uM by radioligand displacement assay relative to control
[13] = molecular target: Substance-P receptor (Homo sapiens) (UniProt P25103); experiment: Displacement of [125I]-Substance P LYS3 from NK1 receptor in human U373MG cells assessed as remaining radioligand binding at 10 uM after 60 mins by scintillation counting method relative to control; type: cell-based; conditions: U-373MG ATCC
Plasma [14] = experiment: Unbound plasma concentration in Harlan Sprague-Dawley rat model of AITC-induced flinching at 1 mg/kg, po at 1 hr; type: ADME, organism-based; conditions: in vivo
Procedure, shortened: (§1)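 Rats were given vehicle (2% HPMC/1% Tween-80) or compound orally at 1, 3, 10 or 30 mg/kg. After 1 h, 0.1% AITC was injected into one left ventral hind paw, and nocifensive flinching was recorded over the first minute. Unbound plasma concentration was measured at 1 h, n = 8 per dose. In vivo IC50/IC90 came from the exposure–response relationship across individual animals.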

[15] = Solubility of compound in pH 7.4 phosphate buffered saline; type: physicochemical
[16] = Fraction unbound in rat plasma; type: ADME, cell-free
Cytochrome P450 2D6 = Cytochrome P450 2D6 (Homo sapiens, UniProt P10635); experiment: Inhibition of CYP2D6 in human liver microsomes using dextromethorphan as substrate by LC-MS/MS analysis in presence of NADPH; type: ADME
[17] = molecular target: 5-hydroxytryptamine receptor 5A (Homo sapiens) (UniProt P47898); experiment: Displacement of [3H]LSD from human recombinant 5HT5A receptor expressed in HEK293 cells assessed as remaining radioligand binding at 10 uM after 120 mins by scintillation counting method relative to control; type: cell-based
[18] = molecular target: Sodium channel protein type 9 subunit alpha (Mus musculus) (UniProt Q62205); experiment: Inhibition of Nav1.7 in mouse DRG neurons at 10 uM relative to control
[19] = Cmax in rat at 30 mg/kg, po; type: ADME, organism-based; design: dose 30 mg/kg, route oral; conditions: in vivo
Procedure, shortened: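 Rat oral PK at 30 mg/kg (10 mg/kg for one analogue) in 1% Tween 80/2% HPMC/97% water with methanesulfonic acid, pH 2.2.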

[20] = molecular target: Somatostatin receptor type 4 (Homo sapiens) (UniProt P31391); experiment: Displacement of [125I]Tyr11-somatostatin-14 from human recombinant SST4 receptor expressed in CHO cells assessed as remaining radioligand binding at 10 uM after 120 mins by scintillation counting method relative to control; type: cell-based
Rattus norvegicus [21] = experiment: In vivo inhibition of TRPA1 in Harlan Sprague-Dawley rat model of AITC-induced flinching assessed as unbound plasma concentration based IC90; type: functional; procedure, shortened: as §1
Plasma [22] = experiment: Unbound plasma concentration in Harlan Sprague-Dawley rat model of AITC-induced flinching at 3 mg/kg, po at 1 hr; type: ADME, organism-based; conditions: in vivo; procedure, shortened: as §1
[23] = molecular target: Transient receptor potential cation channel subfamily V member 1 (Rattus norvegicus) (UniProt O35433); experiment: Antagonist activity at rat TRPV1 assessed as inhibition of capsaicin-induced Ca2+ influx up to 10 uM preincubated for 2.5 mins followed by capsaicin addition measured for 1 min by luminescence assay
[24] = molecular target: Transient receptor potential cation channel subfamily A member 1 (Homo sapiens, UniProt O75762); experiment: Antagonist activity at human TRPA1 expressed in tetracycline-inducible T-REx expression system transfected CHO cells assessed as inhibition of AITC-induced 45Ca2+ uptake preincubated for 1 min followed by AITC addition measured after 12 mins; type: cell-based

Sequence of Sodium channel protein type 9 subunit alpha (Mus musculus) (Q62205 whole entry, looked up): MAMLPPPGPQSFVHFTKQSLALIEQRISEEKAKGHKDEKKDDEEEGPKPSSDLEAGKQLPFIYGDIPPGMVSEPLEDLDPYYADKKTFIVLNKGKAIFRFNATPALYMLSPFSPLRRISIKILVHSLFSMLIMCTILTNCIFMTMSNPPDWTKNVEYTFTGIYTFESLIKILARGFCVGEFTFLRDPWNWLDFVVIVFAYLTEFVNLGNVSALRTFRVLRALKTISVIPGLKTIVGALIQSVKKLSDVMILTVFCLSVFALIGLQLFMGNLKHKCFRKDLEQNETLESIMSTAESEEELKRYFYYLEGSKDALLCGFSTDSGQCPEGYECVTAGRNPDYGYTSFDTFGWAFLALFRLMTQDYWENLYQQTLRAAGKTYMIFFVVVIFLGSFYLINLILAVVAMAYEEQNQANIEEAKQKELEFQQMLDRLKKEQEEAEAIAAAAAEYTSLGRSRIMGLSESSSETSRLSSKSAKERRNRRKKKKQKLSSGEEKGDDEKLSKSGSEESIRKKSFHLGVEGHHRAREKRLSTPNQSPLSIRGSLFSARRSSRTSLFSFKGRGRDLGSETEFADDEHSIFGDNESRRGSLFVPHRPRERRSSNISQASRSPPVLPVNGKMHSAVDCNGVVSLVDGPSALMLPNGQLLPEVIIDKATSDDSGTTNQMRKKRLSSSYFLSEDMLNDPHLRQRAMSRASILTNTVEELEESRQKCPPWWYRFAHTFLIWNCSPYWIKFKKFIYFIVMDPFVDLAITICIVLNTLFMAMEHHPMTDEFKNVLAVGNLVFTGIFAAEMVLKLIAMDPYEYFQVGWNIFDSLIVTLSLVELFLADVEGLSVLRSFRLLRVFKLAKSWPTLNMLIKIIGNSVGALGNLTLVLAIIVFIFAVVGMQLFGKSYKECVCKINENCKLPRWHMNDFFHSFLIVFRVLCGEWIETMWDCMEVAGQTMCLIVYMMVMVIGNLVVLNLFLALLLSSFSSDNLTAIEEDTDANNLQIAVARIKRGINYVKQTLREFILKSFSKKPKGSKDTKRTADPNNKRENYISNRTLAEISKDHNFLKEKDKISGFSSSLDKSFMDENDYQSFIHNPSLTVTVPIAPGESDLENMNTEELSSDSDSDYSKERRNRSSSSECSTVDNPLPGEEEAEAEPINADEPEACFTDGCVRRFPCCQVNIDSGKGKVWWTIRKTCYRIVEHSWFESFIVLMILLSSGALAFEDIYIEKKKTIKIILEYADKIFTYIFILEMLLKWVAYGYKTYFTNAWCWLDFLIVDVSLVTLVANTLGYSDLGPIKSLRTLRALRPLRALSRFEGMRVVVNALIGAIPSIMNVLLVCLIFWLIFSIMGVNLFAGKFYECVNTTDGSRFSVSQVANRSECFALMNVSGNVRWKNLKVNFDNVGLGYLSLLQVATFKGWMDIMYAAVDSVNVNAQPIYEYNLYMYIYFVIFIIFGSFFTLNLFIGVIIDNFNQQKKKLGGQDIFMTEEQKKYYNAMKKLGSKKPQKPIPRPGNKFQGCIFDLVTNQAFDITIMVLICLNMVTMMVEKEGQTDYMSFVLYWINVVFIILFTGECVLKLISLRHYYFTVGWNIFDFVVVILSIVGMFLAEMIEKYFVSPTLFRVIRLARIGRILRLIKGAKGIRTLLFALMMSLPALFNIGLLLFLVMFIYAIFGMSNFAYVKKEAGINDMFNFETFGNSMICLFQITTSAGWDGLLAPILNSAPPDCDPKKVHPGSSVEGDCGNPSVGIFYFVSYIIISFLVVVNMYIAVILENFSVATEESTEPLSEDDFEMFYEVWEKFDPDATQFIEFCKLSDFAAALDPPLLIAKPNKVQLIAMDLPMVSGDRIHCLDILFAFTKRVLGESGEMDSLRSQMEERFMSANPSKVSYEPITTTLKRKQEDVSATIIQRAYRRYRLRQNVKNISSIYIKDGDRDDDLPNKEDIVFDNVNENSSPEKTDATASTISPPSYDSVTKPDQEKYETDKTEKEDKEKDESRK
Sequence of Transient receptor potential cation channel subfamily A member 1 (Rattus norvegicus, UniProt Q6RI86) (Q6RI86 whole entry): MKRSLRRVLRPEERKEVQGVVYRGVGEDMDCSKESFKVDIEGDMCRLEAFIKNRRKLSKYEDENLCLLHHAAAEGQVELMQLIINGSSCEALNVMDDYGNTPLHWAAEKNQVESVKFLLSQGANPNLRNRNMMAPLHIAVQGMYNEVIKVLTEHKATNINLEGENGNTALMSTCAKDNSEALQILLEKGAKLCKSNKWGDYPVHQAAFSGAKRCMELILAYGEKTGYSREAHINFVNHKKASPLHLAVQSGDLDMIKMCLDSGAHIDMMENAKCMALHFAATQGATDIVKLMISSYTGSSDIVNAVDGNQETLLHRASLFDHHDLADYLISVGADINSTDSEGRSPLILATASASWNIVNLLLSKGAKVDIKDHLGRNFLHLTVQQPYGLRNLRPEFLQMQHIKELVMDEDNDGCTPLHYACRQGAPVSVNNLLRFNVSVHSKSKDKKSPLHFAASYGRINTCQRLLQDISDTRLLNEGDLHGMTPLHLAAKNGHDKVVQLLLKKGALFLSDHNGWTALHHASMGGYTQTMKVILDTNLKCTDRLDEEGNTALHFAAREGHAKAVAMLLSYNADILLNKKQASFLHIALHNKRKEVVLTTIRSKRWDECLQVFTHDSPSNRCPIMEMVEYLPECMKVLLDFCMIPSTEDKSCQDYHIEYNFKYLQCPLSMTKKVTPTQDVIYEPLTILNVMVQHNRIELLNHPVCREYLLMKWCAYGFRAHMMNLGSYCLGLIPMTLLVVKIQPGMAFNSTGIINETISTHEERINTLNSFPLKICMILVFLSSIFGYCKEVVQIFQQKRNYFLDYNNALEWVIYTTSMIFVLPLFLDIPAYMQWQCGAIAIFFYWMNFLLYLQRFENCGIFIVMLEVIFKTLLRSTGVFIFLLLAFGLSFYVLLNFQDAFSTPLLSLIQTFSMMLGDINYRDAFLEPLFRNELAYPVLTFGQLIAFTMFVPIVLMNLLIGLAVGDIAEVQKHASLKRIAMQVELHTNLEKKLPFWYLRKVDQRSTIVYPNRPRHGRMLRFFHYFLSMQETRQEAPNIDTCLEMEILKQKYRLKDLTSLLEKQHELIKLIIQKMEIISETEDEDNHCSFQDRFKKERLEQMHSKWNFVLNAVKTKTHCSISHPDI
Sequence of Transient receptor potential cation channel subfamily V member 1 (Rattus norvegicus) (O35433 whole entry): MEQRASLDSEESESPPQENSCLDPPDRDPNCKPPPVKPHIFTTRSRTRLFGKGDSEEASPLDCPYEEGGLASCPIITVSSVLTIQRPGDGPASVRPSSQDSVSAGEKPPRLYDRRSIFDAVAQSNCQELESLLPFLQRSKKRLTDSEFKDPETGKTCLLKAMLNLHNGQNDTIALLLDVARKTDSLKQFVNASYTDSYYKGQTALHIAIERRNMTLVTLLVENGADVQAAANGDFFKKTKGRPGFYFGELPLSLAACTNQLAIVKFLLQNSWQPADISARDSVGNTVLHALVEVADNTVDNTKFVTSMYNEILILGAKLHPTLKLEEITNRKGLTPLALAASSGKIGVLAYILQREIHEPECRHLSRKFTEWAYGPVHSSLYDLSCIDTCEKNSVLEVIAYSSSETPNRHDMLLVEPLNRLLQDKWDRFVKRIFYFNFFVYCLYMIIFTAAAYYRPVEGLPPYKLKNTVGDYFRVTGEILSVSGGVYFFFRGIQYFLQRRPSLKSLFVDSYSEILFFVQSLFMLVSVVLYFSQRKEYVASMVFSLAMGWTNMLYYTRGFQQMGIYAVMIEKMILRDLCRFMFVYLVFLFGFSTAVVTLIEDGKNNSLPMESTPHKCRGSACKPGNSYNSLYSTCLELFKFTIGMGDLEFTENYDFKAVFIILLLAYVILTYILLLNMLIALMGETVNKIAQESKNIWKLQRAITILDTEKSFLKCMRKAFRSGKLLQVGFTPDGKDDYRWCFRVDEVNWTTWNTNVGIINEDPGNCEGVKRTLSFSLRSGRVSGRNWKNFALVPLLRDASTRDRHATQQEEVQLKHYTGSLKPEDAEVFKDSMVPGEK
Sequence of 5-hydroxytryptamine receptor 5A (Homo sapiens) (P47898 whole entry): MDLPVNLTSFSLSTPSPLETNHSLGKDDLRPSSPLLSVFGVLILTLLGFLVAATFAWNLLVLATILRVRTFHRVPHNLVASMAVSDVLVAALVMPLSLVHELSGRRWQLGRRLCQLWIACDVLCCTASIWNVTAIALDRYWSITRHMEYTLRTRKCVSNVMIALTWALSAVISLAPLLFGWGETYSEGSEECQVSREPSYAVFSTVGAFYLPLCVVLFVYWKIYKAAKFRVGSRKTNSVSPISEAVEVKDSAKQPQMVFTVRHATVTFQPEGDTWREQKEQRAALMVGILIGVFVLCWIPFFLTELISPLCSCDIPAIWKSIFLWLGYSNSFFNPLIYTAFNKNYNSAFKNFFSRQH
Sequence of Somatostatin receptor type 4 (Homo sapiens) (P31391 whole entry): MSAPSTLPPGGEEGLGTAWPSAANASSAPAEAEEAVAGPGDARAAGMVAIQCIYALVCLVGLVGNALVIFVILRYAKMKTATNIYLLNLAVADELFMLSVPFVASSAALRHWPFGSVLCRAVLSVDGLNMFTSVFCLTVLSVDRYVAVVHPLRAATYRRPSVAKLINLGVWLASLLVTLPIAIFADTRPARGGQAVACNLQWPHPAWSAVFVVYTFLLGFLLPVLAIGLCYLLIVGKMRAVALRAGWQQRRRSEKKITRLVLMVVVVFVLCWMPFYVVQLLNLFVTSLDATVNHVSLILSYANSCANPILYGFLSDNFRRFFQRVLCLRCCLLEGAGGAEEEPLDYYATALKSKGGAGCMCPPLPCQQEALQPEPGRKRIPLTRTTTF
Sequence of Substance-P receptor (Homo sapiens) (P25103 whole entry): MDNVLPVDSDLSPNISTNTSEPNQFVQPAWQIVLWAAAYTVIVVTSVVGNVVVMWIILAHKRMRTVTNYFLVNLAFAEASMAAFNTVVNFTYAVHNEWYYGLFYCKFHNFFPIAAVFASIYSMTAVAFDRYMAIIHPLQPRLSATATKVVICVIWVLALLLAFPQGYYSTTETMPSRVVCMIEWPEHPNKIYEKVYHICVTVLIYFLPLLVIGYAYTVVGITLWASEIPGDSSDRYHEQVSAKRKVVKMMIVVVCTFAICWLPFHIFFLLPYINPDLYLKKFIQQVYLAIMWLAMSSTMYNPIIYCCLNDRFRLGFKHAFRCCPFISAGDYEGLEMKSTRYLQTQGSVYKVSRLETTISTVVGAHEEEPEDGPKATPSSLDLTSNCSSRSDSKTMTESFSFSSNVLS

Cn1cnc2ncn(Cc3nc(CCc4ccc(Cl)cc4)no3)c(=O)c21
inhibition [1]: inactive | Activity [2]: > 77% | Vd [3]: 1.7 L/kg | Activity [4]: > 77% | Ratio [5]: 30.3 | Activity [6]: > 77% | Activity [7]: > 77% | clearance [8]: 41.7 mL/min/kg | Activity [9]: > 77% | solubility [10]: 248 µM (≈ 92 µg/mL) | Activity (Rattus norvegicus [11]): > 77% | IC50 [12]: 19 nM | Activity (Homo sapiens): > 77% | Activity [13]: > 77% | Cp(f) (Plasma [14]): 0.051 µM | solubility [15]: 226 µM (≈ 83.8 µg/mL) | fraction unbound [16]: 0.289 | IC50 (Cytochrome P450 2D6): > 27000 nM | Activity [17]: > 77% | inhibition [18]: 10% | Cmax [19]: 7.5 µM | Activity [20]: > 77% | IC90 (Rattus norvegicus [21]): 1700 nM | Cp(f) (Plasma [22]): 0.19 µM | inhibition [23]: inactive | IC50 [24]: 131 nM
